Assay results: ChEMBL document CHEMBL1140384, “Synthesis and structure-activity relationships of suramin-derived P2Y11 receptor antagonists with nanomolar potency” (J Med Chem, 2005)

What was measured:
[1] = biological target: T1, P2X purinoceptor 3 (Rattus norvegicus, UniProt P49654); test: Inhibitory concentration against rat P2X purinoceptor 3 expressed in Xenopus laevis oocytes; format: functional, cell-based, Oocyte
T1 sequence (P49654 whole entry): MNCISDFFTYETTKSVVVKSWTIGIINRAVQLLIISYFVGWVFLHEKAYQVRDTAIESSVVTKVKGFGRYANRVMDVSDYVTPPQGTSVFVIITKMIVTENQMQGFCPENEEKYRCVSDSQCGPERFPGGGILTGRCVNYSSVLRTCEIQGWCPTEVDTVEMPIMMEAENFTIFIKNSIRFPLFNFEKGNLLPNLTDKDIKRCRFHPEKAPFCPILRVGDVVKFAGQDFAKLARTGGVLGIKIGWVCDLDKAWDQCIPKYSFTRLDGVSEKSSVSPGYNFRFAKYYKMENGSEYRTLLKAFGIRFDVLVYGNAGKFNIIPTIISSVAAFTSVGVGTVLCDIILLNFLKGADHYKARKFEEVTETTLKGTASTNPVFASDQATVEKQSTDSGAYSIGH
How it was run: (§1)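 Two-electrode voltage clamp on Xenopus laevis oocytes expressing recombinant rat or human P2X subtypes, recording receptor-mediated currents. IC50 values came from nonlinear least-squares Hill fits to pooled concentration-inhibition data; mean ± SEM from at least three experiments.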

[2] = biological target: T2, P2X purinoceptor 1 (Homo sapiens, UniProt P51575); test: Inhibitory concentration against human P2X purinoceptor 1 expressed in Xenopus laevis oocytes; format: functional, cell-based, Oocyte; how it was run: as §1
T2 sequence (P51575 whole entry): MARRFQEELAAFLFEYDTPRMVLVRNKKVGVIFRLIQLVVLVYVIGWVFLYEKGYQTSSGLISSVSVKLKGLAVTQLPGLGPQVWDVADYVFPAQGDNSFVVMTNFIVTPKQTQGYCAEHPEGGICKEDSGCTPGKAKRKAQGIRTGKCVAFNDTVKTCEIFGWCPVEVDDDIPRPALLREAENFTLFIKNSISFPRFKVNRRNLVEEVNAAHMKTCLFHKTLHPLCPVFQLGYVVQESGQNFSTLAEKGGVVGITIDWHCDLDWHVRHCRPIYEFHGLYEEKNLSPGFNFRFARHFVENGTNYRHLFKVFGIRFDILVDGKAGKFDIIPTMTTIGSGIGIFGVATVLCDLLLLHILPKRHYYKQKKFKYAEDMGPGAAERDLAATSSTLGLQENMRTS

[3] = biological target: T3, P2X purinoceptor 3 (Homo sapiens, UniProt P56373); test: Inhibitory concentration against human P2X purinoceptor 3 expressed in Xenopus laevis oocytes; format: functional, cell-based, Oocyte; how it was run: as §1
T3 sequence (P56373 whole entry): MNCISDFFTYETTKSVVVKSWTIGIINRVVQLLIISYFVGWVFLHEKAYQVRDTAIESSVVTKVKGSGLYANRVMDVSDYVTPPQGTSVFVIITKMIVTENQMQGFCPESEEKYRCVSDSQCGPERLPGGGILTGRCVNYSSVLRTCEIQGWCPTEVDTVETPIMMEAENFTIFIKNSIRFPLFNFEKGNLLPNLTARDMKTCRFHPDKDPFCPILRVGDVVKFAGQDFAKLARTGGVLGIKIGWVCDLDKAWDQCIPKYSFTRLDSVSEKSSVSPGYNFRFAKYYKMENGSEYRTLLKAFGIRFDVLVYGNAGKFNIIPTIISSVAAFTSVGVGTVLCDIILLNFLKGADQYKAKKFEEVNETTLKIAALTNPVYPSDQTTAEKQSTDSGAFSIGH

[4] = biological target: P2Y purinoceptor 1 (Homo sapiens, UniProt P47900); test: Inhibitory concentration against P2Y purinoceptor 1 expressed in 1321N1 astrocytoma Cells; (n=3)
[5] = biological target: T4, P2Y purinoceptor 11 (Homo sapiens, UniProt Q96G91); test: Inhibitory concentration against P2Y11 receptor expressed in 1321N1 astrocytoma Cells; (n=7)
T4 sequence (Q96G91 whole entry): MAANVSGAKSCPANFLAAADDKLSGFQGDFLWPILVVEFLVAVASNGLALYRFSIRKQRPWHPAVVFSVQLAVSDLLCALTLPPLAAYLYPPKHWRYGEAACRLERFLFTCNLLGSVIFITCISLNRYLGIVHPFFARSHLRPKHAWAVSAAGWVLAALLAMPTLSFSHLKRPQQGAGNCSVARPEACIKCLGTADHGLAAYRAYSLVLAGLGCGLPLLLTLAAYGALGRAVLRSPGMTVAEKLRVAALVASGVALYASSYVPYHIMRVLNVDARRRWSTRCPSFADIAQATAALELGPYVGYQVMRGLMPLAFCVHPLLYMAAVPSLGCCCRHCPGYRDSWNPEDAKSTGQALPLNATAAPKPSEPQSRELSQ
How it was run: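 Human P2Y11 stably expressed in 1321N1 astrocytoma cells (G418 selection), loaded with Oregon Green 488 BAPTA-1/AM (3 µM, 60 min, 25 °C) in Krebs-HEPES. Compound preincubated 30 min at 37 °C before injection of 1 µM ATPγS. Ca2+ fluorescence read at ex 485/em 520 nm for 30 s. IC50 from concentration-inhibition curves; independent experiments each run in triplicate.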

[6] = biological target: P2X purinoceptor 4 (Rattus norvegicus) (UniProt P51577); test: Inhibitory concentration against rat P2X purinoceptor 4 expressed in Xenopus laevis oocytes
P2X purinoceptor 4 (Rattus norvegicus), sequence (P51577 whole entry, looked up): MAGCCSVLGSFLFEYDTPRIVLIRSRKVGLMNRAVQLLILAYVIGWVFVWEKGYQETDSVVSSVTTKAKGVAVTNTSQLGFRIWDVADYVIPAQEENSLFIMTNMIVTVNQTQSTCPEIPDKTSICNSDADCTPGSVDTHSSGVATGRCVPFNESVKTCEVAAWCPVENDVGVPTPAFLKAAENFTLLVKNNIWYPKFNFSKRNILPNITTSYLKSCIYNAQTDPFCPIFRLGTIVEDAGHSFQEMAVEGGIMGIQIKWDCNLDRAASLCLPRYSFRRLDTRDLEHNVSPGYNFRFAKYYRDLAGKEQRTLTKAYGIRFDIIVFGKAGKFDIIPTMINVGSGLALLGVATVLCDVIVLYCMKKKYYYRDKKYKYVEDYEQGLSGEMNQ

P2Y purinoceptor 1, sequence (P47900 whole entry): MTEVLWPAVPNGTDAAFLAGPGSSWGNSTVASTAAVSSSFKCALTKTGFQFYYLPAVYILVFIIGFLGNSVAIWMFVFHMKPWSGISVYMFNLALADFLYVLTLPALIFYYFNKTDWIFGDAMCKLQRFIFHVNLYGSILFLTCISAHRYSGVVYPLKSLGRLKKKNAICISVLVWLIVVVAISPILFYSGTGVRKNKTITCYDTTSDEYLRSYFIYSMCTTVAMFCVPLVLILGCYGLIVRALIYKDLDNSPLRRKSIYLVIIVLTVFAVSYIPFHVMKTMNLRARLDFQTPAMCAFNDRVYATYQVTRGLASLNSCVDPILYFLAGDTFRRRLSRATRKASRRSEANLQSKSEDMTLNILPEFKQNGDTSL

Compound: O=C(Nc1cccc(C(=O)Nc2cc(C(=O)Nc3ccc(S(=O)(=O)O)c4cc(S(=O)(=O)O)cc(S(=O)(=O)O)c34)ccc2F)c1)Nc1cccc(C(=O)Nc2cc(C(=O)Nc3ccc(S(=O)(=O)O)c4cc(S(=O)(=O)O)cc(S(=O)(=O)O)c34)ccc2F)c1
- IC50 [1]: 0.776 µM
- IC50 [2]: 0.0631 µM
- IC50 [3]: 0.355 µM
- IC50 [4]: 1820 µM
- IC50 [5]: 0.457 µM
- IC50 [6]: > 1 µM
